Calls of active or inactive are those of the source. The calls are words filed in the database; no cut-off is given here.
Legend:
[1] = biological target: T1, Metabotropic glutamate receptor 5 (Rattus norvegicus, UniProt P31424); experiment: Positive allosteric modulation at rat mGluR5 receptor expressed in HEK293 cells assessed as glutamate-induced calcium fluorescence by Fluo-4/AM dye-based fluorescence assay; type: functional, cell-based
[2] = biological target: Metabotropic glutamate receptor 5 (Rattus norvegicus) (UniProt P31424); experiment: Positive allosteric modulation at rat mGluR5 receptor expressed in HEK293 cells assessed as glutamate-induced calcium fluorescence at 30 uM by Fluo-4/AM dye-based fluorescence assay in relative to glutamate; type: functional, cell-based
[3] = biological target: Metabotropic glutamate receptor 6 (Rattus norvegicus) (UniProt P35349); experiment: Potentiation of rat mGluR6 receptor assessed as fold shift in glutamate concentration response curve at 10 uM relative to control
[4] = biological target: Metabotropic glutamate receptor 5 (Rattus norvegicus) (UniProt P31424); experiment: Potentiation of rat mGluR5 receptor assessed as fold shift in glutamate concentration response curve at 10 uM relative to control
[5] = biological target: Metabotropic glutamate receptor 2 (Rattus norvegicus) (UniProt P31421); experiment: Potentiation of rat mGluR2 receptor assessed as fold shift in glutamate concentration response curve at 10 uM relative to control
[6] = Aqueous solubility of the compound in 0.1 M citrate buffer at pH 4 by HPLC; type: physicochemical
Plasma [7] = experiment: Plasma protein binding in human after 4 hrs by LC-MS-MS; type: ADME, cell-free
[8] = biological target: Metabotropic glutamate receptor 5 (Rattus norvegicus) (UniProt P31424); experiment: Positive allosteric modulation at mGluR5 in […] cells at 30 uM by Fluo-4/AM dye-based fluorescence assay; type: cell-based
[9] = Metabolic stability in Sprague-Dawley rat liver microsome assessed as compound remaining after 60 mins by LC-MS-MS; type: ADME; conditions: liver microsomes, read-out: Stability
[10] = Aqueous solubility of the compound in 0.01 N HCl buffer at pH 2 by HPLC; type: physicochemical
[11] = biological target: Metabotropic glutamate receptor 5 (Rattus norvegicus) (UniProt P31424); experiment: Displacement of [3H]3-methoxy-PEPy from rat mGluR5 receptor allosteric binding site at 30 uM
Summary of the method: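 Radioligand binding uses [3H]3-methoxy-PEPy at the mGluR5 allosteric site. Displacement is read at the highest compound concentration tested, 30 μM.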

[12] = Metabolic stability in human liver microsome assessed as compound remaining after 60 mins by LC-MS-MS; type: ADME; conditions: liver microsomes, read-out: Stability
Rattus norvegicus = experiment: Reversal of amphetamine-induced hyperlocomotion in Sprague-Dawley rat at 56.6 mg/kg, ip administered 30 mins before amphetamine challenge measured for 60 mins; type: functional, organism-based; design: dose 56.6 mg/kg
Summary of the method: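 Rats get vehicle or 56.6 mg/kg compound ip in 20% HP β-cyclodextrin 30 min before 1 mg/kg sc amphetamine, given at 60 min. Ambulations (beam breaks per 5 min interval) are counted for a further 60 min. Groups are 12−14 rats, shown as mean ± SEM, compared with the vehicle + amphetamine group by Dunnett's test.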

[13] = Passive transcellular permeability of the compound by PAMPA; type: ADME; conditions: read-out: permeability
[14] = biological target: Metabotropic glutamate receptor 8 (Rattus norvegicus) (UniProt P70579); experiment: Potentiation of rat mGluR8 receptor assessed as fold shift in glutamate concentration response curve at 10 uM relative to control
Plasma [15] = experiment: Plasma protein binding in Sprague-Dawley rat after 4 hrs by LC-MS-MS; type: ADME, cell-free
[16] = Aqueous solubility of the compound in 0.2M sodium phosphate buffer at pH 7.4 by HPLC; type: physicochemical
[17] = biological target: Metabotropic glutamate receptor 3 (Rattus norvegicus) (UniProt P31422); experiment: Potentiation of rat mGluR3 receptor assessed as fold shift in glutamate concentration response curve at 10 uM relative to control
[18] = biological target: Metabotropic glutamate receptor 4 (Rattus norvegicus) (UniProt P31423); experiment: Potentiation of rat mGluR4 receptor assessed as fold shift in glutamate concentration response curve at 10 uM relative to control
[19] = biological target: Metabotropic glutamate receptor 5 (Rattus norvegicus) (UniProt P31424); experiment: Potentiation of rat mGluR5 expressed in HEK293 cells assessed as glutamate-induced calcium fluorescence at 10 uM by Fluo-4/AM dye-based fluorescence assay; type: functional, cell-based
[20] = biological target: Metabotropic glutamate receptor 1 (Rattus norvegicus) (UniProt P23385); experiment: Potentiation of rat mGluR1 receptor assessed as fold shift in glutamate concentration response curve at 10 uM relative to control
[21] = biological target: Metabotropic glutamate receptor 7 (Rattus norvegicus) (UniProt P35400); experiment: Potentiation of rat mGluR7 receptor assessed as fold shift in glutamate concentration response curve at 10 uM relative to control
[22] = biological target: T1, Metabotropic glutamate receptor 5; experiment: Negative allosteric modulation at rat mGluR5 receptor

T1 sequence (P31424 whole entry): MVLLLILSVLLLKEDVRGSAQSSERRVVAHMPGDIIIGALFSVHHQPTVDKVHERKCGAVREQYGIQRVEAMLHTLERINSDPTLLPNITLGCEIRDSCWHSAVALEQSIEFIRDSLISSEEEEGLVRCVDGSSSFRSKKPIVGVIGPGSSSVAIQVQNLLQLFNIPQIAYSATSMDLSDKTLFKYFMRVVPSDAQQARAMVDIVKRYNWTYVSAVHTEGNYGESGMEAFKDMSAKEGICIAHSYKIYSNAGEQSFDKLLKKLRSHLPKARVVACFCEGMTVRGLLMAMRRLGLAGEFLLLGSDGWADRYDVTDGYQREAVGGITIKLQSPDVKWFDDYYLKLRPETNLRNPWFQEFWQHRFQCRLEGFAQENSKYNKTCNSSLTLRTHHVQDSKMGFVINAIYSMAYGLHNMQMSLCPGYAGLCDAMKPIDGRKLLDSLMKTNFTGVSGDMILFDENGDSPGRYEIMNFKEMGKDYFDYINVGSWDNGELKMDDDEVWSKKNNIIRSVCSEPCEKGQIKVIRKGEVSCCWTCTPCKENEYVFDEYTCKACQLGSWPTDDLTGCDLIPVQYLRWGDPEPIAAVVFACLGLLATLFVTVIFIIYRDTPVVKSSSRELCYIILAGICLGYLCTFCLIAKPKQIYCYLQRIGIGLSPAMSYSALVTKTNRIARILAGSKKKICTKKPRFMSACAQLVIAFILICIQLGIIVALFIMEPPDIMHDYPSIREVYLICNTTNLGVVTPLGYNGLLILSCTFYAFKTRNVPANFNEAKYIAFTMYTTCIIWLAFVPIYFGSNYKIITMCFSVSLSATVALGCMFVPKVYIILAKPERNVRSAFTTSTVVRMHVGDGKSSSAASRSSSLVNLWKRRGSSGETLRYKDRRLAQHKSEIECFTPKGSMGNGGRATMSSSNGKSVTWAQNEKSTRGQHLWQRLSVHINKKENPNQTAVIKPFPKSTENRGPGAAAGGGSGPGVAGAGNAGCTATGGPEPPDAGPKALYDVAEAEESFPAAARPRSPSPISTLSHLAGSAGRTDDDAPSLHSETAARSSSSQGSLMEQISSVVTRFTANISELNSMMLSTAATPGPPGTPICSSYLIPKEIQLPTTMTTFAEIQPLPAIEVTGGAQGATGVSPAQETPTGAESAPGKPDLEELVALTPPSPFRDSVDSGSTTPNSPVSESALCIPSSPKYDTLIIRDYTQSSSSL
Chain of Metabotropic glutamate receptor 5 (Rattus norvegicus) (P31424 21-1203 limits assumed): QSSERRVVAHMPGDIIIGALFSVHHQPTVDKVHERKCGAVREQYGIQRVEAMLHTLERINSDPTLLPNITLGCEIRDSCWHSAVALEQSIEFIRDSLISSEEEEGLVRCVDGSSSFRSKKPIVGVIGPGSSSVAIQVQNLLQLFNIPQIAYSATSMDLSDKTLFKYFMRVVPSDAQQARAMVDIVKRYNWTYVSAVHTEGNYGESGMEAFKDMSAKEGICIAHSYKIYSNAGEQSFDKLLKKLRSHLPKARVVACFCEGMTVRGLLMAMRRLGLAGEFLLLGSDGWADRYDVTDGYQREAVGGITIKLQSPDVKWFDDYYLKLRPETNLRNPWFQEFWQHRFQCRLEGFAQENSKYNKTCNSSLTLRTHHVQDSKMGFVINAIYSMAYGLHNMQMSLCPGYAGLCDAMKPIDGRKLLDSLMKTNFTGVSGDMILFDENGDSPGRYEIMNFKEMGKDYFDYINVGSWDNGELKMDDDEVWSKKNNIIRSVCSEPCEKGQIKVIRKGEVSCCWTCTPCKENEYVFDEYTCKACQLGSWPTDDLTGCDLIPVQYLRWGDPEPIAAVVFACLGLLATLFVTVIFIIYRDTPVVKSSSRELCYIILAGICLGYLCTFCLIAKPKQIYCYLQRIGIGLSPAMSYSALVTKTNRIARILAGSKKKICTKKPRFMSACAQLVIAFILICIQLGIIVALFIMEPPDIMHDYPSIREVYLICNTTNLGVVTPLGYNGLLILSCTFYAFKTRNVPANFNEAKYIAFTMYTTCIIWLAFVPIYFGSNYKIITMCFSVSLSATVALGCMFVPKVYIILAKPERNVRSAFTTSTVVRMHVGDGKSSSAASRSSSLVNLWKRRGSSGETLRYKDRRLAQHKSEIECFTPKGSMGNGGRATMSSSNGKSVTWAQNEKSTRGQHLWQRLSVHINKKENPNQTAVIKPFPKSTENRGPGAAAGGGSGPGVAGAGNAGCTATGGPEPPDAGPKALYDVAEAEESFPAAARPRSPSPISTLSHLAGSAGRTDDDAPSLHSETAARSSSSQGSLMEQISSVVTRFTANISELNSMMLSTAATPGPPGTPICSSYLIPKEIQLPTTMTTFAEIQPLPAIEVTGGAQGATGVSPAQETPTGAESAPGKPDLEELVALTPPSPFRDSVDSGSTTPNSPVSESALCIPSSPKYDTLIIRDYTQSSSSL
Chain of Metabotropic glutamate receptor 1 (Rattus norvegicus) (P23385 19-1199 limits assumed): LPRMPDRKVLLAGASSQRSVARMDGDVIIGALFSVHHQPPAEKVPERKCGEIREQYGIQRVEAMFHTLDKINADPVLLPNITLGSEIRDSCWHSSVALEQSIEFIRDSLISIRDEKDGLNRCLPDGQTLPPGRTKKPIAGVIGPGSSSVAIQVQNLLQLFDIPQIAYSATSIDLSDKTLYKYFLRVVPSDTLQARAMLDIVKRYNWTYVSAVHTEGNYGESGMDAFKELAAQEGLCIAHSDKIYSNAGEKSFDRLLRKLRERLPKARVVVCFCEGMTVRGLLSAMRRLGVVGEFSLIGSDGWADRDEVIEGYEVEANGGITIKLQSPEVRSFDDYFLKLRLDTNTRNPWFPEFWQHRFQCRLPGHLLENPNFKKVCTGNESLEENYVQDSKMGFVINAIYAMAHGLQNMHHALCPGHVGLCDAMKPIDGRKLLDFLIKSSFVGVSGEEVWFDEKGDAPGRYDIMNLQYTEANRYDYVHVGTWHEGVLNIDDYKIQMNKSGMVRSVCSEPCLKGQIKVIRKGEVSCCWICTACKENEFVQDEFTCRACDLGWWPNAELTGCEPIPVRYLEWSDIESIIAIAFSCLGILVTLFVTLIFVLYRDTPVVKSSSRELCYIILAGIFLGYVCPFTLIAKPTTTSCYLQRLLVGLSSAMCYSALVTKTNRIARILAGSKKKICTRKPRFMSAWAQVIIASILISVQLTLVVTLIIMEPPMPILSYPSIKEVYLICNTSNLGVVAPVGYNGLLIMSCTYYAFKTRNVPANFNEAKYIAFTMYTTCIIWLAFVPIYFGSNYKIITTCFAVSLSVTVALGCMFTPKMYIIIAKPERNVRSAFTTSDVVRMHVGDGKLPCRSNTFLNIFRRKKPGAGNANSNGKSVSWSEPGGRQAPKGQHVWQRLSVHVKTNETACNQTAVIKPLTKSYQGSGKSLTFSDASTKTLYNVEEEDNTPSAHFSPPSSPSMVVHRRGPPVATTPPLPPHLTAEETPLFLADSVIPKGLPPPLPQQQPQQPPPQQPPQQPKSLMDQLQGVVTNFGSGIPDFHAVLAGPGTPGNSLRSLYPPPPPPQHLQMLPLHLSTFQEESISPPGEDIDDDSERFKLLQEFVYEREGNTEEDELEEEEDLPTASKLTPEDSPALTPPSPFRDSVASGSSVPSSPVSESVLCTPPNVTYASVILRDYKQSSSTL
Chain of Metabotropic glutamate receptor 2 (Rattus norvegicus) (P31421 19-872 limits assumed): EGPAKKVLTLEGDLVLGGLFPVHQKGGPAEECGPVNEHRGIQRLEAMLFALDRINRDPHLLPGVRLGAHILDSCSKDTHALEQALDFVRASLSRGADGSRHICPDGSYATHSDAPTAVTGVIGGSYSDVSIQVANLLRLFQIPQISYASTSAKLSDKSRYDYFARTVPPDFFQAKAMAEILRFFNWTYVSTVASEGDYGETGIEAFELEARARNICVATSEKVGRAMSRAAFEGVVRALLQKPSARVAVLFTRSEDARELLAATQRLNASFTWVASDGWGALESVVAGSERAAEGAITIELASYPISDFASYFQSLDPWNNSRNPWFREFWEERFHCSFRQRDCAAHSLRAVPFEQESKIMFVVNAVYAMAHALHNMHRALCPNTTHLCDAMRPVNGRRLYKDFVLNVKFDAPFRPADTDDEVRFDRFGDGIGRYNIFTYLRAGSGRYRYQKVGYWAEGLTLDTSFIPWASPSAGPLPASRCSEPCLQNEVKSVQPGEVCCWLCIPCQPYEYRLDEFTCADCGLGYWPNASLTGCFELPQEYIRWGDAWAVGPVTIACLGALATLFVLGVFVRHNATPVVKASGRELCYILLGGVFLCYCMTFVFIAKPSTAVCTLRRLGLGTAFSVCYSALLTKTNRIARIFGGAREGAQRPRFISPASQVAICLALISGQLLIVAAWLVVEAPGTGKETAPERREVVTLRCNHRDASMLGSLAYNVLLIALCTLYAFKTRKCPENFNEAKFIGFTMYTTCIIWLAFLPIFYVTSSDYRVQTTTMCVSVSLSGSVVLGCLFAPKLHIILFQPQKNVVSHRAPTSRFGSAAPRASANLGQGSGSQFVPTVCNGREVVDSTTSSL

SMILES: N#Cc1cccnc1N1CCN(C(=O)COCc2ccccc2)CC1
- EC50 ([1]; read-out: EC50): > 10 µM
- Activity [2]: 33%

SMILES: O=C(COCc1ccccc1)N1CCN(c2ccccn2)CC1
- EC50 ([1]; read-out: EC50): 5.4 µM
- Activity [2]: 86%

SMILES: O=C(COCc1ccccc1)N1CCN(c2ncccc2C(F)(F)F)CC1
- EC50 ([1]; read-out: EC50): 4.3 µM
- Activity [2]: 70%

SMILES: COC(=O)c1ccccc1N1CCN(C(=O)COCc2ccccc2)CC1
- EC50 ([1]; read-out: EC50): > 10 µM
- Activity [2]: 51%

SMILES: N#Cc1ccccc1N1CCN(C(=O)COCc2ccccc2)CC1
- Activity [3]: inactive
- fold change (FC) [4]: 12
- Activity [5]: inactive
- EC50 ([1]; read-out: EC50): 1.6 µM
- solubility [6]: > 80 µM
- PPB (Plasma [7]): 94%
- Activity [8]: < 10%
- remaining at 1 h [9]: < 5%
- solubility [10]: > 80 µM
- Activity [2]: 78%
- Activity [11]: inactive
- remaining at 1 h [12]: < 5%
- Activity (Rattus norvegicus): Active
- Papp [13]: 2.2 ×10⁻⁶ cm/s
- Activity [14]: inactive
- PPB (Plasma [15]): 90%
- solubility [16]: > 80 µM
- Activity [17]: inactive
- Activity [18]: inactive
- Activity [19]: Active
- Activity [20]: inactive
- Activity [21]: inactive

SMILES: COc1ccccc1N1CCN(C(=O)COCc2ccccc2)CC1
- EC50 ([1]; read-out: EC50): 9.2 µM
- Activity [2]: 86%

SMILES: O=C(COCc1ccccc1)N1CCN(c2ccccc2Cl)CC1
- EC50 ([1]; read-out: EC50): 0.82 µM
- Activity [2]: 90%

SMILES: O=C(COCc1ccccc1)N1CCN(c2ncccn2)CC1
- EC50 ([1]; hek293): Not Active

SMILES: O=C(COCc1ccccc1)N1CCN(c2cccnc2)CC1
- EC50 ([1]; hek293): Not Active

SMILES: O=C(COCc1ccccc1)N1CCN(c2ccccc2[N+](=O)[O-])CC1
- EC50 ([1]; read-out: EC50): 1.8 µM
- Activity [2]: 81%

SMILES: O=C(COCc1ccccc1)N1CCN(c2nc3ccccc3s2)CC1
- EC50 ([1]; read-out: EC50): > 10 µM
- Activity [2]: 66%

SMILES: O=C(COCc1ccccc1)N1CCN(c2nccs2)CC1
- EC50 ([1]; read-out: EC50): > 10 µM
- Activity [2]: 30%

SMILES: O=C(N1CCN(c2ccccn2)CC1)C12CC3CC(CC(C3)C1)C2
- IC50 [22]: 0.99 µM
